Laboratory results from PubChem BioAssay.
Calls of active or inactive are those of the source.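 Rule for the calls, unless noted: active = current rise at least 3 SD above the untreated control mean in each of two repeat wells; inactive = the rest.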

What was measured:
[1] = thallium flux activation in parental CHO cells, counter-screen for KCNQ1 potentiator project (AID 493006;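 active = duplicate-averaged activation above buffer control mean plus 5 SD of those controls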); conditions: parental CHO-K1 cells, FluxOR thallium flux, at 10 µM; active compounds read high
Summary of the method: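 Assay system: Untransfected host CHO-K1 cells with FluxOR thallium dye | Probe or stimulus: Potassium/thallium depolarization pulse | Schedule: Overnight 37 °C plating, 90 min RT dye, 20 min compound | Detection: Kinetic thallium-flux fluorescence | Read-out: Max-minus-min fluorescence over baseline, percent of buffer-to-R-L3 span | Benchmarks: Low control buffer, high control R-L3 activator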

[2] = target: Potassium voltage-gated channel subfamily KQT member 1 (Homo sapiens) (UniProt P51787); assay: KCNQ1 potassium channel potentiators, confirmation, FluxOR thallium flux, CHO cells, duplicates (AID 493007;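 active = potentiation averaged over duplicate wells exceeding buffer-only control mean by more than 3 SD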;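 for outcome: cells depolarized by a potassium plus thallium sulfate stimulus after compound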); conditions: KCNQ1 cell line, FluxOR thallium flux fluorescence, at 10 µM; active compounds read high, % of reference activator effect, buffer zero
Summary of the method: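 Material: KCNQ1-expressing CHO cell line; Incubation: FluxOR dye loading 90 min, compound exposure 20 min, room temperature; Detection: FluxOR Tl+ flux fluorescence, 10 s baseline plus 110 s recording; Read-out: percent activation between buffer and R-L3 responses; Control set: buffer-only wells as 0% and R-L3 activator as 100%; Replication: duplicate wells per compound.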

[3] = target: Potassium voltage-gated channel subfamily KQT member 2 (Rattus norvegicus) (UniProt O88943); assay: rat KCNQ2 channel potentiation, selectivity assay for KCNQ1 potentiator project, KCNQ2-CHO-K1 cells (AID 493009;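 active = mean duplicate potentiation above the buffer control mean plus 5 SD of buffer wells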;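 note: assay conditions were tuned for KCNQ1 rather than KCNQ2 modulators; signal is max minus min fluorescence divided by baseline after thallium stimulus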); conditions: FluxOR thallium flux fluorescence, at 10 µM; active compounds read high, scaled: buffer 0, activator control 100
[4] = target: Potassium voltage-gated channel subfamily KQT member 1 (Homo sapiens) (UniProt P51787); assay: KCNQ1 channel current potentiators, confirmation, orthogonal assay for KCNQ1 potentiator project, IonWorks patch clamp, KCNQ1-CHO cells (AID 493184); conditions: automated patch clamp current, at 10 µM; active compounds read high;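 for current potentiation: percent change of the same well's current before compound addition so 0% = no change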
Summary of the method: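 assay system = KCNQ1-expressing CHO cells | medium = external bath solution at pH 7.4 | probe or stimulus = 2,000 ms depolarization, -90 to +40 mV | compound dosing = 10 µM final, single point | measured by = automated voltage clamp, amphotericin B perforated patch | measure = percent current increase versus pre-compound level | replication = duplicates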

Potassium voltage-gated channel subfamily KQT member 2 (Rattus norvegicus), sequence (O88943 whole entry, looked up): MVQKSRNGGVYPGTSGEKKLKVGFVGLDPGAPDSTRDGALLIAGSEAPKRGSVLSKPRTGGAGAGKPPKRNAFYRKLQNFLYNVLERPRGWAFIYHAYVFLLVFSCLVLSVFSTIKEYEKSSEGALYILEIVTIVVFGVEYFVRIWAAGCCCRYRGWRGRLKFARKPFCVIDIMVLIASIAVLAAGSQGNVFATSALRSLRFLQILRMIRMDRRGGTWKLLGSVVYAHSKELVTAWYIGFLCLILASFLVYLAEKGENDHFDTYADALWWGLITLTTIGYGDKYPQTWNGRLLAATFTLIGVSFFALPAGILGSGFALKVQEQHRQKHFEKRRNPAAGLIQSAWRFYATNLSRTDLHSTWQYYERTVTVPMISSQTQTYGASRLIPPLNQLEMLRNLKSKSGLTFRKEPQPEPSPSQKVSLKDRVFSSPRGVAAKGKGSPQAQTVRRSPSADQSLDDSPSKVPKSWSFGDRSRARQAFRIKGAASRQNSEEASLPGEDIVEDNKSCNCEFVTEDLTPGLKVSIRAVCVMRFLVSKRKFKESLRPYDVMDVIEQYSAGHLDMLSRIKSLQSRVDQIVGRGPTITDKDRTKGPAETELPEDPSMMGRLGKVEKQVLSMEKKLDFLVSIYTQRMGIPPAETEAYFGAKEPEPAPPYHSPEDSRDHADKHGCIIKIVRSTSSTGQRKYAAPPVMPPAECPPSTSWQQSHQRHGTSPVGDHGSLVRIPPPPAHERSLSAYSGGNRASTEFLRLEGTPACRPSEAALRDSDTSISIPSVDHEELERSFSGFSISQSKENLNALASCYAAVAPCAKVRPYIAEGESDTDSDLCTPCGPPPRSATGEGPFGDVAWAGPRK
Potassium voltage-gated channel subfamily KQT member 1 (Homo sapiens), sequence (P51787 whole entry, looked up): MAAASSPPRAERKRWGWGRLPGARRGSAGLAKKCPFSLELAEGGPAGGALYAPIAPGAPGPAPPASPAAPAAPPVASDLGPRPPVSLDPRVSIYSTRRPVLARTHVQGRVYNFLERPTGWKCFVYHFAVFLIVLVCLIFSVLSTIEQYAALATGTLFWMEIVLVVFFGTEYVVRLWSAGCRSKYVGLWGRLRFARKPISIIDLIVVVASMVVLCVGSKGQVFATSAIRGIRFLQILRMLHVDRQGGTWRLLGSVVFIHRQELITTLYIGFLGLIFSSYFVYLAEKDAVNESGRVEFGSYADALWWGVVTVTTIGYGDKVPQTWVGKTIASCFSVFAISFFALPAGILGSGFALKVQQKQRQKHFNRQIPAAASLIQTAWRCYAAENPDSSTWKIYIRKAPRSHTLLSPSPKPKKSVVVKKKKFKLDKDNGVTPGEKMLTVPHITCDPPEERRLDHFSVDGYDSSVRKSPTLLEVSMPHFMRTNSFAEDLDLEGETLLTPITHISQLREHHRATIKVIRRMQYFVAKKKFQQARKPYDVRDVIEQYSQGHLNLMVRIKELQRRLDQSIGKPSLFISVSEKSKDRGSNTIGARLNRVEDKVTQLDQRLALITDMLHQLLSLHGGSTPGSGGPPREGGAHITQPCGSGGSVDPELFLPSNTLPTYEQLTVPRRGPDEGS

SMILES | outcome [1] | outcome [2] | outcome [3] | outcome [4] | activation [1] | potentiation [2] | potentiation [3] | current potentiation [4]
CC(=O)c1c(O)cc(C)n(-c2ccc(F)cc2)c1=O | inactive | inactive | inactive | inactive | – | – | – | –
COc1ccc(NC(=O)CCCSc2nc(-c3ccco3)cc(C(F)(F)F)n2)cc1OC | inactive | inactive | inactive | inactive | – | – | – | –
C/C(=N/NC(=O)c1cc(C2CC2)[nH]n1)c1cccs1 | – | – | inactive | inactive | 150% (active) | 31.5% (active) | – | –
Cc1cc(/C=C2\C(=N)N3N=C(C(C)C)SC3=NC2=O)c(C)n1Cc1ccccc1 | inactive | inactive | inactive | inactive | – | – | – | –
COc1cc(CNCc2ccccn2)ccc1OCc1ccc(Cl)cc1 | inactive | inactive | inactive | inactive | – | – | – | –
COC(=O)c1c(N)sc2c1CCN(c1ncc(C(F)(F)F)cc1Cl)C2 | inactive | inactive | – | inactive | – | – | 142% (active) | –
S=c1[nH]c(-c2ccccc2)cs1 | – | – | – | inactive | 380% (active) | 184% (active) | 464% (active) | –
Cc1ccccc1NC(=O)C(=O)NNC(=O)COc1ccc2ccccc2c1 | – | – | – | inactive | 232% (active) | 93.5% (active) | 300% (active) | –
Cc1cc(Nc2cc(N3CCN(C)CC3)nc(Sc3ccc(NC(=O)C4CC4)cc3)n2)n[nH]1 | – | – | – | inactive | 140% (active) | 30% (active) | 144% (active) | –
CC(C)(C)NC(=O)CN(C(=O)CNC(=O)c1cccs1)c1ccc2c(c1)OCCO2 | inactive | inactive | inactive | inactive | – | – | – | –
C=CCSc1nc2sc3c(c2c(=O)n1CC)CCc1ccccc1-3 | – | – | – | inactive | 160% (active) | 91% (active) | 192% (active) | –
Cc1ccc(C(=O)O/N=C(\N)Cc2cccs2)c(Cl)c1 | inactive | inactive | inactive | inactive | – | – | – | –
Cc1sc2nc[nH]c(=S)c2c1-c1ccccc1 | – | – | – | inactive | 289% (active) | 93.5% (active) | 304% (active) | –
O=C(COc1ccc2ccccc2c1)NNC(=O)[C@@H]1CCCC[C@@H]1C(=O)O | inactive | inactive | inactive | inactive | – | – | – | –
O=C(O)c1ccccc1NS(=O)(=O)c1cccc(-n2sc3ccccc3c2=O)c1 | – | – | inactive | inactive | 154% (active) | 18% (active) | – | –
O=C1N(Cc2ccc(F)cc2)CCN1c1ccc(F)cc1 | – | – | – | inactive | 149% (active) | 22% (active) | 144% (active) | –
Cc1nc(NC(=S)NC(=O)c2cccs2)ccc1Br | – | – | inactive | inactive | 148% (active) | 23.5% (active) | – | –
O=C1c2ccccc2NC(c2ccc(-c3cccc(Cl)c3)o2)N1O (stereo not given) | inactive | inactive | inactive | inactive | – | – | – | –
CN1C(=O)NC(c2ccc(O)cc2)C(C(=O)c2cccs2)C1(O)C(F)(F)F (stereo not given) | inactive | inactive | inactive | inactive | – | – | – | –
COc1cc(NS(=O)(=O)c2ccc(NC(=S)NC(=O)c3sc4cc(F)ccc4c3Cl)cc2)nc(OC)n1 | – | inactive | inactive | inactive | 144% (active) | – | – | –

SMILES | outcome [1] | outcome [2] | outcome [3] | outcome [4] | activation [1] | potentiation [2] | potentiation [3] | current potentiation [4]
O=C(Nc1ccc(C(=O)O)cc1)/C(=C\c1ccc2c(c1)OCO2)NC(=O)c1ccc(Br)cc1 | inactive | inactive | inactive | inactive | – | – | – | –
Cc1onc(-c2ccccc2)c1C(=O)NC(=S)Nc1sc2c(c1C#N)CCC(C)C2 (stereo not given) | – | – | – | inactive | 145% (active) | 28% (active) | 142% (active) | –
COc1ccccc1-c1nc(C#N)c(N2CC(C)CC(C)C2)o1 (stereo not given) | inactive | inactive | inactive | inactive | – | – | – | –
CSc1nc(-c2ccccc2)[nH]c(=S)c1C(C)=O | – | – | – | inactive | 520% (active) | 138% (active) | 474% (active) | –
CS(=O)(=O)c1ccc(C(=O)OCc2nnc(-c3ccc(Cl)cc3)o2)cc1[N+](=O)[O-] | inactive | – | – | inactive | – | 30.5% (active) | 144% (active) | –
O=C(NN=C1c2ccccc2-c2ccccc21)c1ccccc1Br | inactive | – | inactive | inactive | – | 37% (active) | – | –
O=C(Nc1nnc(-c2ccc3c(c2)CCCC3)o1)c1ccc(Cl)cc1Cl | – | – | – | inactive | 374% (active) | 176% (active) | 442% (active) | –
O=[N+]([O-])c1cccc(-c2ccc3nnc(SCc4ccccn4)n3n2)c1 | inactive | inactive | inactive | inactive | – | – | – | –
CCn1c(=S)[nH]c2sc3c(c2c1=O)CCCC3 | – | – | – | inactive | 338% (active) | 149% (active) | 383% (active) | –
Cc1ccc(-n2c(=S)[nH]c3c(oc4ccccc43)c2=O)cc1C | – | – | – | inactive | 160% (active) | 23.5% (active) | 150% (active) | –
Nc1nc(NCc2ccco2)nc(NC2CCCCC2)c1[N+](=O)[O-] | inactive | inactive | inactive | inactive | – | – | – | –
Cc1ncc(CN2CCC(CO)(CCc3ccccc3)CC2)s1 | inactive | inactive | inactive | inactive | – | – | – | –
COc1ccc(-c2csc(NC(=O)C3CCCCN3S(=O)(=O)c3ccccc3)n2)cc1 (stereo not given) | inactive | – | inactive | – | – | 93.5% (active) | – | 122% (active)
CCOc1ccc(N=Nc2ccc(O)c3ncccc23)cc1 | inactive | – | inactive | inactive | – | 17.5% (active) | – | –
Cc1nn(CC(=O)NC(C)c2ccccc2)c(=O)c2ccccc12 (stereo not given) | – | – | – | inactive | 150% (active) | 85.5% (active) | 172% (active) | –
CCC(NC(=O)CCc1nnc(-c2cc(C)on2)o1)C12CC3CC(CC(C3)C1)C2 (stereo not given) | inactive | inactive | inactive | inactive | – | – | – | –
O=C(NC(=S)Nc1ccccc1N1CCCC1)c1cccs1 | – | – | – | inactive | 150% (active) | 104% (active) | 212% (active) | –
CSC(=S)N/N=C/c1ccc(Br)cc1 | – | – | – | inactive | 172% (active) | 38% (active) | 179% (active) | –
CC(=O)Nc1nc2c(F)cccc2s1 | inactive | inactive | inactive | inactive | – | – | – | –
COc1cc2c(cc1OC)CN(C(=O)COc1ccccc1[N+](=O)[O-])CC2 | inactive | inactive | inactive | inactive | – | – | – | –

SMILES | outcome [1] | outcome [2] | outcome [3] | outcome [4] | activation [1] | potentiation [2] | potentiation [3] | current potentiation [4]
Cc1cccc(NC(=O)c2cccnc2)c1 | inactive | inactive | inactive | inactive | – | – | – | –
CCNC(=S)N=Nc1c(O)n(Cc2ccc(Cl)cc2)c2ccccc12 | inactive | – | – | inactive | – | 37% (active) | 172% (active) | –
O=C(NC(=S)N(CCCCO)C1CCCCC1)c1sc2ccccc2c1Cl | – | – | – | inactive | 368% (active) | 192% (active) | 392% (active) | –
CCOc1ccccc1NC(=O)C(=O)CC(=O)c1ccc(OC)cc1 | – | – | – | inactive | 164% (active) | 64.5% (active) | 216% (active) | –
CCCCCCCC/C=C\CCCCCCCC(=O)O | – | – | inactive | inactive | 143% (active) | 51% (active) | – | –
CC(=O)Nc1cccc(/C(C)=N/NC(=O)c2ccc(Cl)cc2Cl)c1 | inactive | inactive | inactive | inactive | – | – | – | –
CCOC(=O)c1ccccc1N1C(=O)CSC1=S | inactive | inactive | inactive | inactive | – | – | – | –
COc1ccc(-c2cc3nc(C)c(CCC(=O)NC(C)CCc4ccco4)c(C)n3n2)c(OC)c1 (stereo not given) | inactive | inactive | inactive | inactive | – | – | – | –
Cc1ccccc1-n1cnnc1SCC(=O)N1CCN(c2ccccc2)CC1 | – | – | – | inactive | 200% (active) | 49.5% (active) | 206% (active) | –
O=C(Nc1ccc2[nH]c(=S)sc2c1)Nc1ccccc1F | – | – | – | inactive | 150% (active) | 68% (active) | 240% (active) | –
Oc1c(Br)cc(Br)cc1C=Nc1cccc2ncccc12 | – | inactive | inactive | inactive | 166% (active) | – | – | –
COc1ccc(NC(=S)NC(=O)c2ccc(Br)o2)cc1 | – | – | – | inactive | 146% (active) | 45.5% (active) | 195% (active) | –
C/C(=N\NC(=O)c1cccc(Br)c1)c1ccccn1 | inactive | inactive | inactive | inactive | – | – | – | –
C/C(N)=C(/C#N)C(=O)COc1ncnc2ccc(Br)cc12 | inactive | inactive | inactive | inactive | – | – | – | –
Cc1cc(C(c2cc(C)c(N)c(C)c2)c2ccco2)cc(C)c1N | – | – | – | inactive | 189% (active) | 138% (active) | 224% (active) | –
Cc1ccc(C(=O)NC(=S)N(C)Cc2ccccc2)cc1 | – | – | – | inactive | 146% (active) | 46% (active) | 178% (active) | –
COc1cccc(C(=O)Nc2nc(-c3ccccc3)c(-c3ccccc3)o2)c1 | – | – | – | inactive | 145% (active) | 31% (active) | 164% (active) | –
CCCCn1c(N)c(C(=S)NC(=O)CC(C)(C)C)c(=O)n(C)c1=O | – | – | – | inactive | 140% (active) | 37.5% (active) | 148% (active) | –
Cc1c(/C=N\NC(=O)c2ccc(F)cc2)cnn1C | inactive | inactive | inactive | inactive | – | – | – | –
c1ccc2[nH]c(-c3ccc4c(c3)OCO4)nc2c1 | inactive | inactive | inactive | inactive | – | – | – | –
